Data taken from ChEMBL document CHEMBL5380804, “Discovery of 2-(3-Benzamidopropanamido)thiazole-5-carboxylate Inhibitors of the Kinesin HSET (KIFC1) and the Development of Cellular Target Engagement Probes” (J Med Chem, 2023).

Assays:
[1] = biological target: T1, Kinesin-like protein KIFC1 (Homo sapiens) (UniProt Q9BW19); experiment: Displacement of CCT369834 probe from HSET in human DLD-1 cells assessed as decrease in localization of CCT369834 probe at 0.1 to 10 uM incubated for 45 mins by DAPI staining immunofluorescence analysis; assay type: cell-based; details: dose 0.1-10 µM
T1 sequence (whole entry): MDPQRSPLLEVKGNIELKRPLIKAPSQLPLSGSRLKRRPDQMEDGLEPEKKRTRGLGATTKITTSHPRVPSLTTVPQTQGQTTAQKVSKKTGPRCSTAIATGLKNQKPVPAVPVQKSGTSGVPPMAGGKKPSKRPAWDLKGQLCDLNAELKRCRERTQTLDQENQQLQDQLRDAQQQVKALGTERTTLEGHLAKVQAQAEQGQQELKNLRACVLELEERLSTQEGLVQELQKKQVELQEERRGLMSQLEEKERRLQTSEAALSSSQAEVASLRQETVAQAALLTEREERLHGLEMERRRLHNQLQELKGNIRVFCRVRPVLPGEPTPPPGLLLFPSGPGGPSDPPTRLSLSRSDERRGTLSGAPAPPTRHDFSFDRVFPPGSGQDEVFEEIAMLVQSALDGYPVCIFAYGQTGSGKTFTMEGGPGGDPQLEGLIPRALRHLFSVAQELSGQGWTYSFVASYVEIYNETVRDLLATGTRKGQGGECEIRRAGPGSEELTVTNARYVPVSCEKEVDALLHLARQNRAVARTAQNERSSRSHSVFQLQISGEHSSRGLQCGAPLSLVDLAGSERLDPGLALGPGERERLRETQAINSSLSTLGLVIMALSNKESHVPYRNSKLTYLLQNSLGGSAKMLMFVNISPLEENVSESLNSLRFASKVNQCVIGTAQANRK
In short: (§1)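 Target engagement in DLD1 4N cells, with HSET-knockout DLD1 as negative control. Cells pretreated 2 h with 8 μM pro-TAME, then given 3 μM TCO probe alone or with competitor plus 8 μM MG-132 in 1% FBS medium for 45 min. Washed, PFA-fixed, then 400 nM tetrazine-Cy5 for 10 min. Stained for pericentrin, KIFC1 and DAPI, followed by confocal 3D segmentation of mitotic poles. Cy5/KIFC1 pole intensity ratio, with KO signal subtracted, normalized to probe-alone control; n > 100 cells per replicate, two replicates per concentration.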

[2] = biological target: T1, Kinesin-like protein KIFC1 (Homo sapiens); experiment: Displacement of CCT369834 probe from HSET in human DLD-1 cells assessed as decrease in localization of CCT369834 probe at 0.1 to 10 uM incubated for 45 mins by Alexa-488 fluorophore staining immunofluorescence analysis; assay type: cell-based; details: dose 0.1-10 µM; in short: as §1
[3] = biological target: T1, Kinesin-like protein KIFC1 (Homo sapiens); experiment: Displacement of CCT369834 probe from HSET in human DLD-1 cells assessed as decrease in localization of CCT369834 probe at 0.1 to 10 uM incubated for 45 mins by TZ-Cy5 staining immunofluorescence analysis; assay type: cell-based; details: dose 0.1-10 µM; in short: as §1
[4] = biological target: T1, Kinesin-like protein KIFC1 (Homo sapiens); experiment: Inhibition of N-terminal His-tagged full length recombinant human HSET assessed as inhibition of microtubule-stimulated ATPase activity incubated for 10 mins in presence of ultra-ATP by ADP-Glo kinase assay relative to control
[5] = biological target: T1, Kinesin-like protein KIFC1 (Homo sapiens); experiment: Binding affinity to HSET in human DLD-1 assessed as fold increase in signal at 3 uM incubated for 45 mins by Alexa-488 fluorophore staining immunofluorescence analysis; assay type: cell-based
In short: (§2)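 DLD1 4N cells and CRISPR HSET-knockout DLD1 cells pretreated 2 h with 8 μM pro-TAME, then 45 min with 3 μM TCO click probe plus 8 μM MG-132 in DMEM/1% FBS. After washes, fixed in 4% PFA and reacted with 400 nM tetrazine-Cy5 for 10 min at room temperature. Stained for pericentrin, KIFC1 (Alexa-488) and DAPI; confocal 40× imaging; signal expressed relative to tetrazine-Cy5 alone.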

[6] = biological target: T1, Kinesin-like protein KIFC1 (Homo sapiens); experiment: Binding affinity to HSET in human DLD-1 with HSET knockout assessed as fold increase in signal at 3 uM incubated for 45 mins by Alexa-488 fluorophore staining immunofluorescence analysis; assay type: cell-based; in short: as §2
[7] = biological target: T2, Kinesin-like protein KIFC1 (Homo sapiens, UniProt Q9BW19); experiment: Binding affinity to N-terminal His-tagged full length recombinant human HSET assessed as dissociation constant incubated for 3 hrs in presence of 7 ug/ml of microtubules by fluorescence polarization assay
T2 sequence (Q9BW19 whole entry): T1 sequence (whole entry)
In short: (§3)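 Full-length human N-His HSET titrated from 2000 to 0.5 nM. Preincubated 10 min with paclitaxel-stabilized preformed microtubules or reconstitution buffer, then added to 2.5 nM sulfoCy5 probe. Buffer: 20 mM HEPES pH 7.5, 200 mM NaCl, 10 mM MgCl2, 1 mM TCEP, 0.1 mM Triton X-100, 5% glycerol.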

[8] = biological target: T2, Kinesin-like protein KIFC1; experiment: Binding affinity to N-terminal His-tagged full length recombinant human HSET assessed as dissociation constant incubated for 3 hrs in presence of 70 ug/ml of microtubules by fluorescence polarization assay; in short: as §3
[9] = biological target: T2, Kinesin-like protein KIFC1; experiment: Displacement of FP-Probe from N-terminal His-tagged full length recombinant human HSET incubated for 2 hrs by fluorescence polarization based competitive binding assay
In short: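 Competitive FP assay with 400 nM full-length human N-His HSET and 2.5 nM sulfoCy5 probe in 20 mM HEPES pH 7.5, 200 mM NaCl, 10 mM MgCl2, 1 mM TCEP, 0.1 mM Triton X-100, 5% glycerol. 11-point compound series from 100 to 0.001 μM final.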

Compound: CCCOC(=O)c1sc(NC(=O)C[C@H](CCCN(C)C)NC(=O)c2cccc(-c3noc(C)n3)c2)nc1C
- Activity [1]: Dose-Dependent Effect
- Activity [2]: Dose-Dependent Effect
- Activity [3]: Dose-Dependent Effect

Compound: CCOC(=O)c1sc(NC(=O)CCNC(=O)C2CCCC(C)C2)nc1C (stereo not given)
- inhibition [4]: 47%

Compound: CCCOC(=O)c1sc(NC(=O)C[C@H](CCCN(C)CC#CCNC(=O)O[C@@H]2CC/C=C/CCC2)NC(=O)c2cccc(-c3noc(C)n3)c2)nc1C
- fold change (FC) [5]: 14
- fold change (FC) [6]: 7

Compound: CCCOC(=O)c1sc(NC(=O)C[C@H](CCCNC(=O)CCCCC[N+]2=C(/C=C/C=C/C=C3/N(C)c4ccc(S(=O)(=O)O)cc4C3(C)C)C(C)(C)c3cc(S(=O)(=O)O)ccc32)NC(=O)c2cccc(-c3noc(C)n3)c2)nc1C
- Kd [7]: 0.315 µM
- Kd [8]: 0.332 µM

Compound: CCOC(=O)c1sc(NC(=O)CCNC(=O)c2cccc(-c3noc(C)n3)c2)nc1C
- IC50 [9]: 0.109 µM

Compound: CCOC(=O)c1sc(NC(=O)CCNC(=O)c2ccccc2)nc1C
- inhibition [4]: 47%
